Activity calls are given as the source filed them. The calls are words filed in the database; no cut-off is given here.
Key:
Nucleic Acid = assay: Inhibition of Fenton's reaction mediated DNA strand break in Escherichia coli pBR322 by gel electrophoresis; format: nucleic-acid assay
How it was run: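 pBR322 (0.2 μg) incubated 30 min at room temperature in 13 mM Hepes pH 7.2 with 1 mM H2O2 and 10 μM FeSO4 plus compound. Run on 1% agarose containing 0.1 μg/mL ethidium bromide at 90 V for 60 min. Bands quantified; % supercoiled = 1.4SC/(L+OC+1.4SC)×100.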

CCRF S-180 [1] = assay: Antitumor activity against mouse S180 cells transplanted in Kunming mouse assessed as inhibition of tumor growth at 12.5 mg/kg/day, ip for 7 days; format: functional; settings: CCRF S-180, ip, 168 h, route intraperitoneal
How it was run: (§1)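 Female Kunming mice, 7 weeks old, 18-22 g, inoculated sc in the right armpit with S-180 sarcoma. Dosing began the next day, ip daily for 7 days; normal saline given iv as control. Tumours excised and weighed after treatment. Inhibitory rate (%) = (mean control tumour weight − mean treated tumour weight)/mean control tumour weight × 100.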

[2] = molecular target: T1, DNA topoisomerase 2-alpha (Homo sapiens, UniProt P11388); assay: Inhibition of topoisomerase 2alpha-mediated displacement of Hoechst 33258 from DNA assessed as decrease in fluorescence; settings: concentration not given here
T1 sequence (P11388 whole entry): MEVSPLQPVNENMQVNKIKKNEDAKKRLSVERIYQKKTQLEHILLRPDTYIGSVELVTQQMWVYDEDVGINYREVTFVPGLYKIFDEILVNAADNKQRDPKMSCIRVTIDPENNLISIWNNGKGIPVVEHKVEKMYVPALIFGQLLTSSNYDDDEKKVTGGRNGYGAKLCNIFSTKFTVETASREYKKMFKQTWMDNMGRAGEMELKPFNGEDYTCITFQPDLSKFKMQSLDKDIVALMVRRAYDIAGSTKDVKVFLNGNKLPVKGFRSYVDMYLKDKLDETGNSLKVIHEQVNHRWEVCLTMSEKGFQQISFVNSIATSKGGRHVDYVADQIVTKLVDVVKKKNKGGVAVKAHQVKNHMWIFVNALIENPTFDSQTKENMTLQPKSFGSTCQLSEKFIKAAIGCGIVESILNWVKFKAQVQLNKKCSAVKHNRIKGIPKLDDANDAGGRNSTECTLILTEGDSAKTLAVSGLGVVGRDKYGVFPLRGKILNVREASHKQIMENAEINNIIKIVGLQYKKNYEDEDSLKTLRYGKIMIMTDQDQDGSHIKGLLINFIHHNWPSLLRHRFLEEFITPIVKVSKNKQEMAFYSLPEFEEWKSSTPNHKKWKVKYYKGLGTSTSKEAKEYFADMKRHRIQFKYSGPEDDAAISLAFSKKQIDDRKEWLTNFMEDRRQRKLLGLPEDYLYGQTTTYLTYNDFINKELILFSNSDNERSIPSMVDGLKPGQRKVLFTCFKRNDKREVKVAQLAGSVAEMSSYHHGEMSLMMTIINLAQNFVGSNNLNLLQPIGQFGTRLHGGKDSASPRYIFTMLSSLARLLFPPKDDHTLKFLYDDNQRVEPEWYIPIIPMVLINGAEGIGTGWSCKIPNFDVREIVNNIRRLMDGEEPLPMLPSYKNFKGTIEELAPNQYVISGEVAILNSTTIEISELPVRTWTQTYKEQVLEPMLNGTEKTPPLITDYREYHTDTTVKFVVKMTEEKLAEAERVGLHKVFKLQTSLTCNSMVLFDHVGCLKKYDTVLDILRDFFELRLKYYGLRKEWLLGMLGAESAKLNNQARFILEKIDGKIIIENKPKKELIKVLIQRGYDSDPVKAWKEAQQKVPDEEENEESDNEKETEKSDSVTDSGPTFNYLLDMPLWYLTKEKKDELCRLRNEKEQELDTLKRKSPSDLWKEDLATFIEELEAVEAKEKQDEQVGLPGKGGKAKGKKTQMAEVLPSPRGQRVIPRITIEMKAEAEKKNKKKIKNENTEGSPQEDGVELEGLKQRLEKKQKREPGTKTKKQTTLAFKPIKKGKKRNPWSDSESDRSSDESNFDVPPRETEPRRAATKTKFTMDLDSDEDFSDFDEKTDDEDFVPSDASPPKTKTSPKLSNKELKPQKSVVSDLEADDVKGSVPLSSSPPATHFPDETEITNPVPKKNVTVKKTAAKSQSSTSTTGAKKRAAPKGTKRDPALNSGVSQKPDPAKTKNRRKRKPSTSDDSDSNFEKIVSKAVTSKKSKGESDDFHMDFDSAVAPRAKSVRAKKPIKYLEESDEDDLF

CCRF S-180 [3] = assay: Antitumor activity against mouse S180 cells transplanted in Kunming mouse assessed as inhibition of tumor growth at 25 mg/kg/day, ip for 7 days; format: functional; settings: CCRF S-180, ip, 168 h, route intraperitoneal; how it was run: as §1
HT-29 [4] = assay: Cell cycle arrest in human HT-29 cells pretreated with aphidicolin for 1 hr assessed as accumulation at G1/S phase after 24 hrs by flow cytometry in presence of nocdazole; format: functional, cell-based
How it was run: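 HT-29 cells stained with propidium iodide; cell-cycle distribution determined by flow cytometry.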

[5] = molecular target: T1, DNA topoisomerase 2-alpha; assay: Inhibition of topoisomerase 2-mediated displacement of ethidium bromide from DNA assessed as decrease in fluorescence
[6] = Antiproliferative activity against human Rh30 cells after 72 hrs by sulforhodamine B assay; format: functional, cell-based; settings: SJRH30, 72 h
How it was run: (§2)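 Cells seeded and exposed in triplicate to graded compound concentrations for 72 h. Suspension cells read by MTT conversion to coloured product; adherent cells read by sulforhodamine B. IC50 (50% growth inhibition versus untreated control) derived by the Logit method.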

[7] = molecular target: T1, DNA topoisomerase 2-alpha; assay: Binding affinity to human topoisomerase 2 alpha ATPase domain in presence of ATP
How it was run: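 Surface plasmon resonance. Human Topo IIα ATPase domain immobilised on CM5 chips after activation of surface carboxyl groups. Serial compound dilutions flowed over the chip and sensorgrams recorded. KD obtained by steady-state affinity fitting.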

[8] = molecular target: T2, DNA topoisomerase 1 (Homo sapiens) (UniProt P11387); assay: Inhibition of human topoisomerase 1-mediated relaxation of pBR322 up to 125 uM
T2 sequence (whole entry): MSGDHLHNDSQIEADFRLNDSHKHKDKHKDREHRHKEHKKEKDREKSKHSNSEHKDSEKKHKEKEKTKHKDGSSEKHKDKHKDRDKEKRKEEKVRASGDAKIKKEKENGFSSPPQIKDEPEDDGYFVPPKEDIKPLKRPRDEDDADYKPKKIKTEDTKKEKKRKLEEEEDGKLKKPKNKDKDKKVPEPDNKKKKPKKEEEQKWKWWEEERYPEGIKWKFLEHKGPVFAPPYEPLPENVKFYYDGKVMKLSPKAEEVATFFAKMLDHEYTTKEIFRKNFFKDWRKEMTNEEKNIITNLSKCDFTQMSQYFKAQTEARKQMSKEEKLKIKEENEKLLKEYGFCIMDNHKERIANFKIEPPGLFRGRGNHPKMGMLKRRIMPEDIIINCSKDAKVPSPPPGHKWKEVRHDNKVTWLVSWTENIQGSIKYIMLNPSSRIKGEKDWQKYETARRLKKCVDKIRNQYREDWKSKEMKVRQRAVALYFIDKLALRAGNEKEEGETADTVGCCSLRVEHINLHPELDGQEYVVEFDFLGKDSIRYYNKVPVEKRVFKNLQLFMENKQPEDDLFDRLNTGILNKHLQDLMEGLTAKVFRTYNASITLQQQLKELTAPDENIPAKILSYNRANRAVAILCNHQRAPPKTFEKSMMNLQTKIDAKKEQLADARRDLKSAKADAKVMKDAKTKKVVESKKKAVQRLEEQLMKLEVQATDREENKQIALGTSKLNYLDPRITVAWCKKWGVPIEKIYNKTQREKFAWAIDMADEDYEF

[9] = molecular target: T1, DNA topoisomerase 2-alpha; assay: Inhibition of topoisomerase-2 alpha in human HT-29 cells assessed as reversal of etoposide-mediated DNA double strand break after 1 hr measured as phosphorylated histone2A level by immunostaining; format: cell-based
MCF7 = assay: Antiproliferative activity against human MCF7 cells after 72 hrs by sulforhodamine B assay; format: functional, cell-based; settings: MCF7, 72 h
NCI-H23 = assay: Antiproliferative activity against human NCI-H23 cells after 72 hrs by sulforhodamine B assay; format: functional, cell-based; settings: NCI-H23, 72 h; how it was run: as §2
MKN-28 = assay: Antiproliferative activity against human MKN28 cells after 72 hrs by sulforhodamine B assay; format: functional, cell-based; settings: MKN-28, 72 h; how it was run: as §2
[10] = molecular target: T1, DNA topoisomerase 2-alpha; assay: Inhibition of topoisomerase-2 alpha in human HT-29 cells assessed as reversal of etoposide-mediated DNA double strand break measured as phosphorylated histone2A level at 1 uM by immunostaining; format: cell-based
HCT-116 = assay: Antiproliferative activity against human HCT116 cells after 72 hrs by sulforhodamine B assay; format: functional, cell-based; settings: HCT-116, 72 h; how it was run: as §2
[11] = molecular target: T1, DNA topoisomerase 2-alpha; assay: Inhibition of topoisomerase-2 alpha in human HT-29 cells assessed as reversal of etoposide-mediated DNA double strand break measured as phosphorylated histone2A level at 30 uM by immunostaining; format: cell-based
[12] = molecular target: T1, DNA topoisomerase 2-alpha; assay: Inhibition of human topoisomerase 2alpha-mediated relaxation of pBR322
[13] = molecular target: T1, DNA topoisomerase 2-alpha; assay: Inhibition of human topoisomerase 2 alpha-mediated decatenation of kDNA at 100 uM after 15 mins
MKN-45 = assay: Antiproliferative activity against human MKN45 cells after 72 hrs by sulforhodamine B assay; format: functional, cell-based; settings: MKN-45, 72 h; how it was run: as §2
[14] = molecular target: T1, DNA topoisomerase 2-alpha; assay: Inhibition of topoisomerase-2 alpha in human HL60/MX2 cells assessed as antagonization of enzyme-DNA cleavage complex at 100 uM; format: cell-based
[15] = molecular target: T2, DNA topoisomerase 1 (Homo sapiens); assay: Inhibition of topoisomerase 1-mediated unwinding of supercoiled DNA assessed as DNA intercalation
[16] = molecular target: T1, DNA topoisomerase 2-alpha; assay: Inhibition of topoisomerase-2 alpha in human HT-29 cells assessed as reversal of etoposide-mediated DNA double strand break measured as phosphorylated histone2A level at 100 uM by immunostaining; format: cell-based
HT-29 [17] = assay: Inhibition of DNA synthesis in human HT-29 cells measured up to 8 hrs by BrdU incorporation assay; format: functional, cell-based
How it was run: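 HT-29 cells; DNA synthesis measured by BrdU incorporation with flow detection.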

KB = assay: Antiproliferative activity against human KB cells after 72 hrs by sulforhodamine B assay; format: functional, cell-based; how it was run: as §2
[18] = molecular target: T1, DNA topoisomerase 2-alpha; assay: Inhibition of topoisomerase 2alpha assessed as antagonization of etoposide-mediated prestrand passage DNA cleavage in absence of ATP

In the case of `CN(C)C(=S)N/N=C/c1ccc2ccccc2n1`, the inhibition (Nucleic Acid) is reported as “Dose-dependent effect”, the inhibition in vivo at 12.5 mg/kg/day (CCRF S-180 [1]) is reported as 17.6% and the inhibition [2] is reported as 22%. The inhibition in vivo at 25 mg/kg/day (CCRF S-180 [3]) was 35.8%, the Activity (HT-29 [4]) was “inactive” and the inhibition [5] was “inactive”. The IC50 [6] was 0.002 µM, the Activity [7] was “inactive” and the inhibition [8] was “inactive”. The inhibition [9] was “Dose-dependent effect”, the IC50 (MCF7) was 0.34 µM and the IC50 (NCI-H23) was 0.08 µM. For the same molecule, the IC50 (MKN-28) was 0.17 µM, the inhibition [10] was “Active” and the IC50 (HCT-116) was 0.22 µM. For the same molecule, the inhibition [11] was “Active”, the inhibition [12] was “Dose-dependent effect” and the “inhibition (active/not active)” value [13] was “Active”. The IC50 (MKN-45) was 0.83 µM, the inhibition [14] was “inactive” and the inhibition [15] was “inactive”. For the same molecule, the inhibition [16] was “Active”, the inhibition (HT-29 [17]) was “Dose-dependent effect” and the IC50 (KB) was 0.77 µM. For the same molecule, the inhibition [18] was “inactive”.
